An excerpt weighted towards active compounds, which were near 1.5% of everything screened.
T cell modulator = modulators of CD8 T cell-vesicle binding, primary screen, mouse 2C CD8+ T cells, flow cytometry; 2C CD8+ T cell-vesicle binding; stronger effect = lower value; response (vesicle binding), % at 7 µM; hit rate 0.068% among 330,000;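 active = response, share of CD8 T cells binding vesicles, and their 90th percentile fluorescence all below set limits, cut at about 80% in these data, passing the limit was not always enough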;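 also: values below 100% mean blocked vesicle binding to the CD8+ T cells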
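material = purified 2C TCR transgenic mouse naive CD8+ T cells | controls = Unloaded micro-vesicles (low), QL9 vesicles with 0.7% DMSO (high) | detection = cytometric PE anti-B7-1 and Alexa647 anti-CD8 signals after 1% paraformaldehyde fixation | incubation = binding step 1.5 h, 37 °C, antibody labelling 20 min, ice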
VLA-4 inh = inhibition in human VLA-4 binding assay, primary screen, VLA-4 allosteric modulator project, MLPCN library, flow cytometry, VLA-4 expressing cells. ligand binding flow cytometry. inhibition, % (about 7 µM as worked out from the volumes in the protocol). hit rate 0.2% among 330,000; in the data active = inhibition above about 50%
Target sequence (P13612 whole entry, looked up): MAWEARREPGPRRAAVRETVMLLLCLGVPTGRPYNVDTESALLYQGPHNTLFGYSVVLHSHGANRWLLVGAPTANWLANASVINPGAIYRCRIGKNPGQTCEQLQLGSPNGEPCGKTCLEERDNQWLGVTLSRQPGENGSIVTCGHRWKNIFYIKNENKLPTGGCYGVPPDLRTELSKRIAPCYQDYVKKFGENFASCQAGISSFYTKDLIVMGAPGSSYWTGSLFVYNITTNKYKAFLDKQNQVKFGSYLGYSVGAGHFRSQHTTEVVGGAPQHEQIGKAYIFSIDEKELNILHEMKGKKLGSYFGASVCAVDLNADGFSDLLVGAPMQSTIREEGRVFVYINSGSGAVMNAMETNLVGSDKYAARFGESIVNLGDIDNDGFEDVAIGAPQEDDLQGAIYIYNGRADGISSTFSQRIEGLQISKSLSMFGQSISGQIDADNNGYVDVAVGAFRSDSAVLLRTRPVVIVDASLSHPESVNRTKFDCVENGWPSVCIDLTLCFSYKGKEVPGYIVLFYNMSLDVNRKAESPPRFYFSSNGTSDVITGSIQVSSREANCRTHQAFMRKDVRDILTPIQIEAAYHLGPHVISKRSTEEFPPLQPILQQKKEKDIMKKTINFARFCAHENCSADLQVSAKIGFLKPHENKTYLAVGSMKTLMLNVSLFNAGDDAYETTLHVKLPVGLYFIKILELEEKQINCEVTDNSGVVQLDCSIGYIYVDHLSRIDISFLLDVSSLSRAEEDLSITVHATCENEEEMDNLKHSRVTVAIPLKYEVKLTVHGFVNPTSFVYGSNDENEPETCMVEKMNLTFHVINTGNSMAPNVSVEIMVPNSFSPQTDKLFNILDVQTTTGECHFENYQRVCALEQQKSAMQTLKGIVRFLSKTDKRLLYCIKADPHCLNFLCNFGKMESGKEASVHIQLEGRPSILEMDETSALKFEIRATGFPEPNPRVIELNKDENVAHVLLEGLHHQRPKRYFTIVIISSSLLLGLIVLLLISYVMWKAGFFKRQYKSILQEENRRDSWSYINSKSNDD
CHT block = inhibitors of human choline transporter CHT. hit rate 0.86% among 310,000. B-score at 10 µM. High affinity choline transporter 1 (Homo sapiens), Q9GZV3. AID 488975, 2010. CHT-expressing cells, membrane potential dye, choline response; stronger effect = lower value;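 active = B-score over 3 SD under the library average, and starting fluorescence ratio not unusually high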;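 also: choline stimulus applied at its EC90 after an EC20 pre-addition; B-score computed on integrated fluorescence ratio after choline addition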
CHT allo act = CHT positive allosteric modulators, primary screen, cell-based, membrane potential dye, choline EC20; High affinity choline transporter 1 (Homo sapiens), Q9GZV3; CHT-expressing cells; stronger effect = higher value; LV-AA mutant CHT in HEK293 cells; B-score at 10 µM; hit rate 0.49% among 310,000; AID 488977, 2010;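 active = initial fluorescence not abnormally high and integrated response B-score, plate-corrected, over 3 SD above library mean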
CHT inh conf = CHT inhibitors, confirmation, cell-based, membrane potential dye, duplicate; shares compounds with CHT block; CHT-expressing cells, choline membrane potential dye; LV-to-AA substituted CHT, HEK293 cells; CHT activity remaining % of control (stronger effect = lower value), % at 10 µM; hit rate 70% among 2,400;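 active = choline transporter activity left, mean of duplicates at 10 µM, below buffer-only control mean minus 3 SD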;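 also: depolarization triggered by choline at its EC90 following an EC20 pre-addition; 0% = hemicholinium-3 full block and 100% = buffer-only control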
HEK293 MPD ctr = membrane potential effects in parental HEK293, counter-screen for CHT inhibitor project, cell-based, membrane potential dye; membrane potential ratio readout (active if shifted either direction beyond buffer ±3SD; no single direction) at 10 µM; choline response; active = decrease or increase beyond buffer ±3SD; hit rate 4% among 2,400; shares compounds with CHT block; AID 493222, 2011;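 also: parental cells lack the transporter so any hit is non-specific; ratio is peak minus trough fluorescence over baseline after EC90 choline challenge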
CHT activ conf = CHT activators, confirmation, cell-based, membrane potential dye, duplicate; shares compounds with CHT allo act; CHT-expressing cells, membrane potential dye fluorescence (FDSS); % of choline EC20–EC90 response window; HEK293 expressing CHT LV-AA mutant; choline added at its EC20; activation, % at 10 µM; hit rate 91% among 2,500; AID 504833, 2011;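 active = primary screen active, with duplicate mean activation above negative control mean plus 3 SD, cut at about 11% in these data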
HEK293 MP dye = membrane potential response in parental HEK293 cells, counter-screen for CHT activator project, cell-based, membrane potential dye | shares compounds with CHT allo act | membrane potential dye fluorescence (FDSS); measured after EC20 choline addition | ratio readout change at 10 µM, hits read low | hit rate 62% among 2,500;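 active = duplicate-averaged ratio beyond 3 SD from buffer wells, up or down, though filed actives are nearly all decreases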
* hit, by the source's call; i = inactive; / = no result given.

SMILES	T cell modulator	VLA-4 inh	CHT block	CHT allo act	CHT activ conf	HEK293 MP dye	others
CC(C)C[C@@H](COc1ccccc1)N1CCN(Cc2ccccc2)CCC1=O	619.5	8.2	i	6.34*	15.6*	i
CN1C(C(=O)N2CCc3ccccc3C2)=CC(c2ccc(F)cc2)=NS1(=O)=O	169.6	-0.7	i	6.69*	13.0*	i
CCn1c2ccccc2c(=O)c2ccccc21	482.0	-0.8	-8.18*	i	/	/	CHT inh conf=14.9%*;HEK293 MPD ctr=i
CC1CCCCN1CCNC(=O)c1cc2c(=O)n(C)c3ccccc3c2n1C (centres undefined)	258.5	-1.6	i	i	29.7*	-20.8*
O=C(NCc1ccccc1)c1ccc(CN2CCC(Cc3ccccc3)CC2)cc1	182.7	2.8	i	i	/	/
O=C(CN1C(=O)NC2NC(=O)NC21)NN=C1CCCC1 (centres undefined)	170.3	0.4	-20.2*	i	/	/	CHT inh conf=i;HEK293 MPD ctr=i
Cc1ccc(-c2cc3cccc[n+]3cc2-c2ccc(C)cc2)cc1	126.5	7.5	i	8.16*	62.6*	-38.6*
CC(=O)c1ccc(NC(=O)Nc2cccnc2)cc1	116.3	3.7	i	i	/	/
COc1ccc(C(CNC(=O)CSc2ccc(Br)cc2C)N2CCOCC2)cc1 (centres undefined)	149.1	4.4	i	i	-0.7	i
CCC(=O)N1CCc2cc(Br)cc(S(=O)(=O)NC3CCN(Cc4ccccc4)CC3)c21	238.8	4.6	-9*	i	/	/	CHT inh conf=37.7%*;HEK293 MPD ctr=3.18*
CCN(CC)CCSc1nnc2c3ccccc3n(CCc3ccccc3)c2n1	735.6	6.0	i	8.54*	31.2*	-35.3*
COC(=O)CCCC1=CC2=C(c3ccccc3)C(=O)C(C)(OC(=O)C3CCCC3)C(=O)C2=CN1C1CC1 (centres undefined)	633.5	-7.6	i	10.3*	0.0	i
S=c1nccc(-c2ccc(Cl)cc2)[nH]1	276.4	-1.1	i	i	/	/
COc1cccc(NC(=O)COC(=O)C2CC3CCCC(C2)C3=O)c1 (centres undefined)	189.9	8.3	/	/	/	/
COc1ccc(C)c(-n2c(=O)n(Cc3ccccc3)c(=O)c3[nH]cnc32)c1	347.8	21.9	i	i	/	/
Cn1c(-c2ccccc2)cnc1NCc1ccccc1	193.7	2.1	-7.19*	i	/	/	CHT inh conf=45.6%*;HEK293 MPD ctr=i
COc1ccc2nc(NC(=O)CSc3nc(C)cc(=O)[nH]3)sc2c1	598.9	3.5	i	i	/	/
CC(Sc1nc2ccccc2c(=O)n1C)C(=O)N(C)C1CCCCC1 (centres undefined)	709.9	-2.6	i	i	/	/
N#C/C(=N\Nc1ccc(Cl)cc1)C(N)=S	i	-1.1	-8.12*	i	/	/	CHT inh conf=38.7%*;HEK293 MPD ctr=i
CC(C)(C)c1ccc(C(=O)N/N=C/c2ccccn2)cc1	260.2	21.0	i	i	/	/
c1ccc(-c2c[n+]3c(n2-c2ccccc2)SCC3)cc1	172.1	2.2	i	6.61*	49.3*	-32.5*
CCn1c(/C=C/Nc2ccccc2)[n+](CC)c2cc(Cl)c(Cl)cc21	249.0	21.3	i	6.96*	32.8*	-36.9*
Oc1ccc(N2CCN(Cc3cc4c(cc3Br)OCCO4)CC2)cc1	272.0	-2.8	i	i	/	/
CCCC(NC(=O)C(C)Sc1nnnn1C1CC1)c1ccccc1 (centres undefined)	550.2	19.8	/	/	/	/
CCC(C)(C)NC(=O)C(c1ccccc1F)N(Cc1ccco1)C(=O)c1csnn1 (centres undefined)	250.0	-0.5	-4.97*	i	/	/	CHT inh conf=i;HEK293 MPD ctr=i
SMILES	T cell modulator	VLA-4 inh	CHT block	CHT allo act	CHT activ conf	HEK293 MP dye	others
COc1cccc(NC(=O)c2ccc(N3C(=O)C4CCC(C)CC4C3=O)cc2)c1 (centres undefined)	213.4	-2.8	i	i	/	/
COC(=O)NNC(=S)NCc1ccc(C)cc1	785.9	4.8	-6.69*	i	/	/	CHT inh conf=i;HEK293 MPD ctr=i
O=C(COc1cc2oc(=O)c3c(c2cc1Cl)CCC3)NCC(O)c1ccccc1 (centres undefined)	647.8	-4.4	i	i	/	/
c1ccc2c(c1)CN1CCCC1=N2	7.6	4.8	i	i	/	/
COc1ccc(CNC(=S)Nc2ccc3nc(N4CCN(C)CC4)cc(C)c3c2)cc1	174.4	-9.8	i	6.3*	32.3*	-37.5*
CC1CCCN(C(=O)c2ccc(NS(=O)(=O)c3cccc([N+](=O)[O-])c3)cc2)C1 (centres undefined)	496.2	5.6	i	i	/	/
N#C/C(=N\Nc1ccc(Cl)c(Cl)c1)C(=O)C1CC1	258.3	17.9	i	i	/	/
CCC1CCCCN1CCCNC(=O)c1cn(CC)c2ccc(S(=O)(=O)N(C)C3CCCCC3)cc2c1=O (centres undefined)	355.9	-2.6	-8.28*	i	/	/	CHT inh conf=50.1%*;HEK293 MPD ctr=2.82*
Nc1ccc(-n2ccnc2)cc1	555.9	9.9	i	i	/	/
CC(C)COC(=O)N1CCN(S(=O)(=O)c2ccc3c(c2)CCC3)CC1	443.9	41.4	/	/	/	/
O=C(NNC(=S)NC1CCCCC1)c1ccccc1O	255.2	-2.3	-5.05*	i	/	/	CHT inh conf=53.2%*;HEK293 MPD ctr=i
CC1CCC(C(C)C)C(OC(=O)C[n+]2cc(-c3ccc(Cl)cc3)n3c2CCC3)C1 (centres undefined)	410.0	2.7	i	13.9*	83.3*	i
CCc1ccc(N(CC(=O)NCc2ccc(F)cc2)C(=O)c2csnn2)cc1	219.8	-3.1	i	i	/	/
CC[n+]1c(/C=C(/C)SC)sc2ccccc21	307.2	-19.7	i	6.85*	59.1*	-23.5*
COC(=O)c1c(NC(=O)Cc2ccccc2)sc(C)c1C	564.7	-0.5	i	i	/	/

Assay outcomes deposited in PubChem BioAssay by several laboratories.
